Assay results from ChEMBL document CHEMBL1134460, “Terminally alkylated polyamine analogues as chemotherapeutic agents” (J Med Chem, 2001).
pIC50, pKi: −log10 of the molar value.

Key:
[1] = target: T1, Diamine acetyltransferase 1 (Homo sapiens, UniProt P21673); experiment: Effect of 10 uM on spermine/spermidine-N-acetyltransferase (SSAT) induction in non-SCLC cells; format: cell-based
Outline: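 NCI H157 non-small-cell lung tumor cells were exposed to 10 μM analogue. SSAT activity was assayed and expressed as pmol product/mg protein/min, then as fold increase over untreated control cells.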

[2] = test system: NCI-H157; experiment: Effect of exposure of H157 non-SCLC to compound (<10 uM) for 96-h, on natural polyamines and accumulation of the compound; Decrease; format: functional, cell-based; settings: Homo sapiens
Outline: (§1)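 H157 non-SCLC cells were treated with 10 μM analogue. Cellular putrescine, spermidine and spermine, plus the intracellular analogue, were quantified and compared with untreated control cells.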

[3] = test system: NCI-H157; experiment: Effect of exposure of H157 non-SCLC (<10 uM) for 96-h, and accumulation of compound was determined; format: functional, Homo sapiens
[4] = target: T2, Ornithine decarboxylase (Homo sapiens) (UniProt P11926); experiment: Inhibition of ornithine decarboxylase (ODC); set-up: concentration or dose not given beside the values; settings: concentration not given here
T2 sequence (whole entry): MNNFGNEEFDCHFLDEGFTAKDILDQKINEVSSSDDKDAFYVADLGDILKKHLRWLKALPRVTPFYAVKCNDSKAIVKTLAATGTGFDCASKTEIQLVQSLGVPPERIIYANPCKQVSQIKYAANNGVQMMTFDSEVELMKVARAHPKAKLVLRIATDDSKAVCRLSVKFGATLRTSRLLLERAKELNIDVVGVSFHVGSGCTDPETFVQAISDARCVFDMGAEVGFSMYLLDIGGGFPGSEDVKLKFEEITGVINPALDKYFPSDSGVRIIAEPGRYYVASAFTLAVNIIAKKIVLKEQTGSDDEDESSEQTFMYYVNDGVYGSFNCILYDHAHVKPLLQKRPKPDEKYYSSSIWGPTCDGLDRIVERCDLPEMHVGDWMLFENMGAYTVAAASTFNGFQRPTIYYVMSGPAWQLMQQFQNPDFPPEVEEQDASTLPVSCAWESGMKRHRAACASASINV

[5] = test system: Trypanosoma brucei; experiment: In vitro growth Inhibitory activity against K243 Strain of Trypanosoma brucei.; format: functional, organism-based
Outline: (§2)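 In vitro growth inhibition was run against T. b. brucei LAB EATRO 110 and T. b. rhodesiense KETRI 243, KETRI 243 As-10-3 and KETRI 269. […] ">100" means no appreciable inhibition up to the highest concentration tested.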

[6] = test system: Trypanosoma brucei; experiment: In vitro growth Inhibitory activity against LAB 110 Strain of Trypanosoma brucei; format: functional, organism-based; outline: as §2
[7] = target: S-adenosylmethionine decarboxylase (Homo sapiens) (UniProt P17707); experiment: Inhibition of Inhibition of human form of S-adenosyl-methionine decarboxylase enzyme (AdoMet-DC); set-up: concentration or dose not given beside the values; settings: concentration not given here
[8] = test system: NCI-H157; experiment: Activity against H157 non-SCLC cells in culture; format: functional, cell-based; settings: Homo sapiens
[9] = target: T1, Diamine acetyltransferase 1; experiment: Inhibitory activity of compound against SSAT extracted from superinduced H157 cells; format: cell-free
Outline: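 SSAT came from crude extracts of superinduced H157 cells and was assayed at saturating spermidine.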

[10] = target: T3, Spermine synthase (Homo sapiens, UniProt P52788); experiment: Inhibitory activity against spermine synthase
T3 sequence (P52788 whole entry): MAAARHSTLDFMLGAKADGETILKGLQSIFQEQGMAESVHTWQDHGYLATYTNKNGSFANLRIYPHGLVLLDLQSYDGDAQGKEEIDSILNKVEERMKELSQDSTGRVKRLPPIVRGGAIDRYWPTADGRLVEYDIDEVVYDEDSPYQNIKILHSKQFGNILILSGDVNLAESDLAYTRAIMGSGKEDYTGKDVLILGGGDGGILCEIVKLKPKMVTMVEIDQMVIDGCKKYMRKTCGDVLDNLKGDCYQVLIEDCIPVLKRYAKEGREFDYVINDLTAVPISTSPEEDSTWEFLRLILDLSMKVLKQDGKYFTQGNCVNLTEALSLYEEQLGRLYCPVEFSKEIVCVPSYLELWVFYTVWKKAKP

[11] = test system: NCH82; experiment: Cytokinetic effects on H82 small-cell lung tumor line (SCLC) after 96-h treatment; format: functional, Homo sapiens
[12] = test system: NCI-H157; experiment: (§3) Effect of exposure of H157 non-SCLC to compound (<10 uM) for 96-h, on natural polyamines and accumulation of the compound; No significant change; format: functional, cell-based; settings: Homo sapiens; outline: as §1
[13] = test system: NCI-H157; experiment: Spermine/Spermidine-N1-acetyltransferase activity in NCI H157 non-SCLC tumor cells following 24-h treatment with 10 uM of compound; format: functional, Homo sapiens
Outline: (§4)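 NCI H157 non-SCLC cells were exposed to 10 μM analogue alongside untreated controls. Cellular polyamines and analogue were quantified. SSAT activity was assayed in the cells and reported as pmol product/mg protein/min.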

[14] = test system: NCI-H157; experiment: BENSpm level in NCI H157 non-SCLC tumor cells following 24-h treatment with 10 uM of compound; format: functional, Homo sapiens; outline: as §4
[15] = Compound was evaluated for cytotoxic activity against PC-3, DU145 and LNCaP cell lines; format: functional, Homo sapiens
Outline: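 PC-3, DU145 and LNCaP prostate cancer cells were exposed to analogues over 0.1–30 μM for 120 h. Dose–response curves of growth were recorded.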

[16] = test system: NCI-H157; experiment: Spermine level in NCI H157 non-SCLC tumor cells following 24-h treatment with 10 uM of compound; format: functional, Homo sapiens; outline: as §4
[17] = test system: NCI-H157; experiment: CHENSpm level in NCI H157 non-SCLC tumor cells following 24-h treatment with 10 uM of compound; format: functional, Homo sapiens; outline: as §4
[18] = test system: NCH82; experiment: In vitro activity against H82 small-cell lung tumor line (SCLC) cultures.; format: functional, cell-based; settings: Homo sapiens
[19] = test system: NCI-H157; experiment: Putrescine level in NCI H157 non-SCLC tumor cells following 24-h treatment with 10 uM of compound; format: functional, Homo sapiens; outline: as §4
[20] = test system: NCI-H157; experiment: Spermidine level in NCI H157 non-SCLC tumor cells following 24-h treatment with 10 uM of compound; format: functional, Homo sapiens; outline: as §4
[21] = test system: NCI-H157; experiment: In vitro activity against H157 non-small-cell lung tumor line (non-SCLC) cultures.; format: functional, cell-based; settings: Homo sapiens
[22] = test system: NCI-H157; experiment: as §3; format: functional, cell-based; settings: Homo sapiens; remark: listed apart in the source
[23] = test system: Cricetinae gen. sp.; experiment: […] activity was determined against Leishmania donovani in hamsters; format: functional, Cricetulus griseus
[24] = test system: NCI-H157; experiment: Antitumor activity was determined against H157 cell line; format: functional, cell-based; settings: Homo sapiens
[25] = species: Mus musculus; experiment: […] activity was determined against Leishmania donovani in mice (Mus musculus); format: functional
[26] = test system: Trypanosoma brucei; experiment: in vivo inhibition of trypanosomal brucei growth was determined; format: functional, organism-based
[27] = test system: Trypanosoma brucei; experiment: in vivo growth inhibition of Trypanosoma brucei was determined; format: functional, organism-based
[28] = Half-life period in liver tissues; format: ADME, tissue-based
[29] = target: T4, S-adenosylmethionine decarboxylase proenzyme (Rattus norvegicus, UniProt P17708); experiment: Inhibition of rat liver form of S-adenosyl-methionine decarboxylase enzyme
T4 sequence (P17708 whole entry): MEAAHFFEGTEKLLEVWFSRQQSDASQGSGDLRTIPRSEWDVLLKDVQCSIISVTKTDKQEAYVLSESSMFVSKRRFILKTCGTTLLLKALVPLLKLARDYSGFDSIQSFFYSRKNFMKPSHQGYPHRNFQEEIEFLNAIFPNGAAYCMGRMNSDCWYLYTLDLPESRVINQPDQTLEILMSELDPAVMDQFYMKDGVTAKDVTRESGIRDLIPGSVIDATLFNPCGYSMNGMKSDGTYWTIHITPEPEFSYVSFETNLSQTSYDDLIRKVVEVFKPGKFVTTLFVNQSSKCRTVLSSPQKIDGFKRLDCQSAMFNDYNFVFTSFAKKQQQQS

T1 sequence (P21673 whole entry): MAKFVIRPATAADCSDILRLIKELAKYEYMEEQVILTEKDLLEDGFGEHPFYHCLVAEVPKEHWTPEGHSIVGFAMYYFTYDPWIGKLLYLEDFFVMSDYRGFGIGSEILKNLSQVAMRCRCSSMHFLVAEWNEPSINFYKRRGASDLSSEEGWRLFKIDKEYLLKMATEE

Row | Compound | Induction [1] | Effect on polyamine pools [2] | Amount [3] | inhibition [4] [%] | other results
1 | CCNCCCNCCCNCCCNCC1CCC1 | > 500 | Decrease | >20 nM (mg of protein)-1 | > 50 | –
2 | CCNCCCN[C@@H]1CCC[C@H](N)CC1 | – | – | – | – | pIC50 [5]: < 4.00; pIC50 [6]: < 4.00
3 | CCNCCCNCCCNCCCNCC1CCCC1 | > 500 | Decrease | >20 nM (mg of protein)-1 | > 50 | inhibition [7]: > 50%
4 | CCNCCCNCCCNCCCNC1CCCCCC1 | > 500 | Decrease | >20 nM (mg of protein)-1 | – | –
5 | C#CCNCCCNCCCNCCCNCC | > 500 | Decrease | – | < 50 | pIC50 [8]: 5.96; pIC50 [9]: 4.40
6 | N[C@@H]1C=C[C@H](NCCCNCC2CC2)C1 | – | – | – | – | pIC50 [5]: < 4.00; pIC50 [6]: < 4.00
7 | NCCCNCCCCCC(CCN)SC[C@H]1O[C@@H](n2cnc3c(N)ncnc32)[C@H](O)[C@@H]1O (stereo partly specified) | – | – | – | – | pIC50 [10]: 7.70
8 | CCNCCCNCCCNCCCNCC1CCC(Br)CC1 (stereo unspecified) | < 50 | Decrease | >20 nM (mg of protein)-1 | < 50 | inhibition [7]: < 50%
9 | CCNCCCNCCCN1CCCCCC1 | < 50 | – | – | – | Effect [11]: 0; Effect on polyamine pools [12]: No significant change
10 | CCNCCCN[C@H]1C=C[C@@H](N)CCC1 | – | – | – | – | pIC50 [5]: < 4.00; pIC50 [6]: < 4.00
11 | CCNCCCNCCCNC1CCCCCC1 | > 50 | Decrease | – | < 50 | –
12 | CCNCCCCNCCCNCC | > 50 | Decrease | >20 nM (mg of protein)-1 | > 50 | inhibition [7]: < 50%
13 | CCNCCCNCCCNCC1CCCCCC1 | > 500 | Decrease | >20 nM (mg of protein)-1 | – | –
14 | CCNCCCNCCCNCCCNCC1CCCCCC1 | 0 | Decrease | >20 nM (mg of protein)-1 | < 50 | Activity [13]: 781 (pM of product) min-1 (mg of protein)-1; Polyamine level [14]: 0; CC [15]: 30 µM; Polyamine level [16]: 15.97; inhibition [7]: < 50%; Polyamine level [17]: 14.66; pIC50 [18]: 6.15; Polyamine level [19]: 4.28; Polyamine level [20]: 6.44; pIC50 [21]: 6.40
15 | CCNCCCNCCCCCCCNCCCNCC1CCCCCC1 | 0 | – | <20 nM (mg of protein)-1 | < 50 | inhibition [7]: < 50%; NC [22]: No significant change
16 | CCNCCCNCCCNCCCO | > 500 | Decrease | >20 nM (mg of protein)-1 | < 50 | inhibition [7]: < 50%; Effect [11]: 0
17 | CCNCCCNCCCNCCCN1CCCCCC1 | > 500 | Decrease | – | – | –
18 | c1ccc(CNCCCNCCCCCCCNCCCNCc2ccccc2)cc1 | – | – | – | – | ED50 [23]: 1 mg/kg; pIC50 [24]: 6.30; pIC50 [18]: 5.77; pIC50 [21]: 6.30; ED50 [25]: 2.5 mg/kg
19 | C(CCCNCCCNCC1CCCCCC1)CCCNCCCNCC1CCCCCC1 | 0 | – | – | – | NC [22]: No significant change
20 | C[S+](C[C@@H]1O[C@H](n2cnc3c(N)ncnc32)[C@@H](O)[C@H]1O)C1C=CC(N)C1 (stereo partly specified) | – | – | – | – | pIC50 [26]: 5.28
21 | C[S+](C[C@@H]1O[C@H](n2cnc3c(N)ncnc32)[C@@H](O)[C@H]1O)C1C=CC(ON)C1 (stereo partly specified) | – | – | – | – | pIC50 [27]: 6.05
22 | CCNCCCNCCCNCCCNCC1CCCCC1 | < 50 | Decrease | >20 nM (mg of protein)-1 | < 50 | inhibition [7]: < 50%
23 | CCNCCCCNCCCCNCCCCNCC [DIETHYLHOMOSPERMINE] | – | – | – | – | half-life [28]: 15.4 days
24 | NC/C=C\NC[C@@H]1O[C@H](n2cnc3c(N)ncnc32)[C@@H](O)[C@H]1O | – | – | – | – | pKi [29]: 6.25
